Experimental findings from ChEMBL document CHEMBL1134398, “Synthesis, structure-activity relationships, and pharmacokinetic profiles of nonpeptidic difluoromethylene ketones as novel inhibitors of human chymase” (J Med Chem, 2001) are described below.

Each structure is given as a SMILES string. pKi: −log10 of the molar value. Active and inactive are the calls of the source. The rule behind the calls is not given here. A value given as a limit tells only on which side of the number the result lay.

A word on the pKi: it is the Ki on a negative log10 scale, so that one unit is a factor of ten. Read a high pKi as a small Ki. Usually Tmax stands for the time from dosing to the highest level. As a reminder, the AUC is concentration integrated over time. Lower therefore signals low exposure. By clearance is commonly meant the rate of elimination divided by the concentration. In general, half-life refers to how long it takes for the measured level to halve. By Cmax is commonly meant the peak of the concentration-time curve.

Series [1] can be described thus: The selectivity was determined for chymotrypsin to that of chymase.
Another series has as its target T1, Chymase (Homo sapiens, UniProt P23946).
T1 sequence (P23946 whole entry): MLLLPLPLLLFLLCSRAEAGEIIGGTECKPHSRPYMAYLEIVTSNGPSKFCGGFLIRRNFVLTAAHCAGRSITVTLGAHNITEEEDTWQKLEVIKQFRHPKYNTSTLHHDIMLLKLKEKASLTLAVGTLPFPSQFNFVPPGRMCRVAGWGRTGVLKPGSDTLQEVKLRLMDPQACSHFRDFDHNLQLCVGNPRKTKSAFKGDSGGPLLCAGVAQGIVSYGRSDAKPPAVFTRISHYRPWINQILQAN
The series is described as follows: In vitro inhibitory activity was determined against human heart chymase.

Series [2] addresses Prothrombin (Homo sapiens) (UniProt P00734). The series is described as follows: Inhibitory activity against human plasma thrombin (10 uM); No inhibition. The class given is cell-free.
Series [3] can be described thus: Time to reach Cmax after oral administration to rats. The class given is ADME, organism-based. The note with it: rat, in vivo. The gist of the method:
(§1)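 10 mg/kg by gavage to fasted male rats (suspension 10 mg/mL, 0.5% HPMC) or male beagles (solution 2.5 mg/mL, DMSO–PEG-400–1 M HCl–saline 2:38:10:50), n=3. Plasma sampled up to 24 h, assayed by LC–MS/MS. Cmax and Tmax taken from measured values. BA = (AUCpo×dose iv)/(AUCiv×dose po)×100, using 1 mg/kg iv.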

Series [4] can be described thus: Pharmacokinetic parameter AUC after oral administration to rats. Format: ADME, organism-based. The note with it: rat, in vivo. The gist of the method: as §1
Series [5] has as its target Angiotensin-converting enzyme (Homo sapiens) (UniProt P12821). The series is described as follows: Inhibitory activity against human angiotensin I converting enzyme (10 uM); No inhibition.
Series [6] can be described thus: Pharmacokinetic parameter AUC after intravenous administration to rats. The note with it: rat, in vivo. The class given is ADME, organism-based. The gist of the method: (§2)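 Male Sprague–Dawley rats (204–222 g) and male beagles (11.4–12.5 kg), n=3 each, fasted 18 h before and 4 h after dosing. Plasma sampled up to 24 h, quantified by LC–MS/MS with internal standard. AUC 0–infinity.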

Series [7] is described as follows: Bioavailability administered orally at a dose of 10 mg/kg to dogs. The note with it: dog, in vivo, po, read-out: BA. The class given is ADME, organism-based, Canis lupus familiaris. The gist of the method:
as §1

Series [8] is described as follows: Plasma administration to dogs. Format: ADME, organism-based, Canis lupus familiaris. The note with it: dog. The gist of the method:
as §2

The nature of series [9]: Plasma administration to rats. The class given is ADME, organism-based. The settings on record: rat. The gist of the method:
as §2

Series [10] can be described thus: (§3) Steady state volume of distribution was determined. Format: ADME, organism-based, Canis lupus familiaris. The settings on record: dog, in vivo; read-out: Vdss. The gist of the method: as §2
Series [11] in a line: Time to reach Cmax after oral administration to dogs. The settings on record: dog, in vivo. The class given is ADME, organism-based, Canis lupus familiaris. The gist of the method:
as §1

In the next series the target is T2, Cathepsin G (Homo sapiens, UniProt P08311).
T2 sequence (P08311 whole entry): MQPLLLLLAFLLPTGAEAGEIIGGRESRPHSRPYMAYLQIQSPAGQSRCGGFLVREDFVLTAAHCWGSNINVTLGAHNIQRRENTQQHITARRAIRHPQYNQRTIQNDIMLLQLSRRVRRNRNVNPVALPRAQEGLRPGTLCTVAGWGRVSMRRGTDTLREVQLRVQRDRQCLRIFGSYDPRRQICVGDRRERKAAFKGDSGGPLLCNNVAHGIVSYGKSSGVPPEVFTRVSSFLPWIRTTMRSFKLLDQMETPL
The series is described as follows: Inhibitory activity against human cathepsin G. The gist of the method:
(§4)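 Chymotrypsin-type assay: purified enzyme hydrolyzes succinyl-Ala-Ala-Pro-Phe-p-nitroanilide, with p-nitroaniline release followed at 405 nm. Ki derived, as means ± SEM of three independent experiments. Human heart chymase was a purified preparation.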

Series [12] is described as follows: Half life was evaluated after intravenous administration to dogs. The class given is ADME, organism-based, Canis lupus familiaris. The settings on record: dog, in vivo. The gist of the method:
as §2

Series [13] can be described thus: Maximum plasma concentration after oral administration to dogs at a dose of 10 mg/kg. Format: ADME, organism-based, Canis lupus familiaris. More on the design: dose 10 mg/kg, route oral. The settings on record: dog. The gist of the method: as §1
Series [14] can be described thus: Bioavailability administered orally at a dose of 10 mg/kg to rats. Format: ADME, organism-based. The note with it: rat, in vivo, po, read-out: BA. The gist of the method: as §1
Series [15] can be described thus: Maximum plasma concentration after oral administration to rats. The class given is ADME, organism-based. Further details: route oral. The settings on record: rat. The gist of the method: as §1
The nature of series [16]: Pharmacokinetic parameter AUC after oral administration to dogs. Format: ADME, organism-based, Canis lupus familiaris. The settings on record: dog, in vivo. The gist of the method:
as §1

Series [17] has as its target T3, Neutrophil elastase (Homo sapiens) (UniProt P08246).
T3 sequence (whole entry): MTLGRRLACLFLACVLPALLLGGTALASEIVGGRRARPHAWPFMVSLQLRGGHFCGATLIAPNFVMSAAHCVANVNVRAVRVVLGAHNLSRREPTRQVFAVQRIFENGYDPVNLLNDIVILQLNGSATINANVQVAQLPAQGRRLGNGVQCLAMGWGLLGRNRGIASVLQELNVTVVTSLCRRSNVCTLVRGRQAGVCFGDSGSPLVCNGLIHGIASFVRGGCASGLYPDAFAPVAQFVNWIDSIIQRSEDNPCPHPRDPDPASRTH
The series is described as follows: Inhibitory activity against human leukocyte elastase (10 uM); No inhibition.

Series [18] can be described thus: as §3. The class given is ADME, organism-based. The note with it: rat, in vivo; read-out: Vdss. The gist of the method:
as §2

The nature of series [19]: Half life was evaluated after intravenous administration to rats. Format: ADME, organism-based. The note with it: rat, in vivo. The gist of the method: as §2
The nature of series [20]: Pharmacokinetic parameter AUC after intravenous administration to dogs. The note with it: dog, in vivo. The class given is ADME, organism-based, Canis lupus familiaris. The gist of the method:
as §2

For a further series, the target named is T4, Mast cell protease 9 (Mus musculus, UniProt O35164).
T4 sequence (O35164 whole entry): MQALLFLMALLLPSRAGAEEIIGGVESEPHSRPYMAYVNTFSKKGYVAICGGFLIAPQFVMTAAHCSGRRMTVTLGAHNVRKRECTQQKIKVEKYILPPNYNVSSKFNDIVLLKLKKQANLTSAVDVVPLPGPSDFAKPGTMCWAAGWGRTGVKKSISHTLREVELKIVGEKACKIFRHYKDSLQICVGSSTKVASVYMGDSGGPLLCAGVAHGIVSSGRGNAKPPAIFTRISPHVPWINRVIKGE
The series is described as follows: Inhibitory activity against mouse peritoneal chymase. The gist of the method:
as §4

Angiotensin-converting enzyme (Homo sapiens), sequence (P12821 whole entry): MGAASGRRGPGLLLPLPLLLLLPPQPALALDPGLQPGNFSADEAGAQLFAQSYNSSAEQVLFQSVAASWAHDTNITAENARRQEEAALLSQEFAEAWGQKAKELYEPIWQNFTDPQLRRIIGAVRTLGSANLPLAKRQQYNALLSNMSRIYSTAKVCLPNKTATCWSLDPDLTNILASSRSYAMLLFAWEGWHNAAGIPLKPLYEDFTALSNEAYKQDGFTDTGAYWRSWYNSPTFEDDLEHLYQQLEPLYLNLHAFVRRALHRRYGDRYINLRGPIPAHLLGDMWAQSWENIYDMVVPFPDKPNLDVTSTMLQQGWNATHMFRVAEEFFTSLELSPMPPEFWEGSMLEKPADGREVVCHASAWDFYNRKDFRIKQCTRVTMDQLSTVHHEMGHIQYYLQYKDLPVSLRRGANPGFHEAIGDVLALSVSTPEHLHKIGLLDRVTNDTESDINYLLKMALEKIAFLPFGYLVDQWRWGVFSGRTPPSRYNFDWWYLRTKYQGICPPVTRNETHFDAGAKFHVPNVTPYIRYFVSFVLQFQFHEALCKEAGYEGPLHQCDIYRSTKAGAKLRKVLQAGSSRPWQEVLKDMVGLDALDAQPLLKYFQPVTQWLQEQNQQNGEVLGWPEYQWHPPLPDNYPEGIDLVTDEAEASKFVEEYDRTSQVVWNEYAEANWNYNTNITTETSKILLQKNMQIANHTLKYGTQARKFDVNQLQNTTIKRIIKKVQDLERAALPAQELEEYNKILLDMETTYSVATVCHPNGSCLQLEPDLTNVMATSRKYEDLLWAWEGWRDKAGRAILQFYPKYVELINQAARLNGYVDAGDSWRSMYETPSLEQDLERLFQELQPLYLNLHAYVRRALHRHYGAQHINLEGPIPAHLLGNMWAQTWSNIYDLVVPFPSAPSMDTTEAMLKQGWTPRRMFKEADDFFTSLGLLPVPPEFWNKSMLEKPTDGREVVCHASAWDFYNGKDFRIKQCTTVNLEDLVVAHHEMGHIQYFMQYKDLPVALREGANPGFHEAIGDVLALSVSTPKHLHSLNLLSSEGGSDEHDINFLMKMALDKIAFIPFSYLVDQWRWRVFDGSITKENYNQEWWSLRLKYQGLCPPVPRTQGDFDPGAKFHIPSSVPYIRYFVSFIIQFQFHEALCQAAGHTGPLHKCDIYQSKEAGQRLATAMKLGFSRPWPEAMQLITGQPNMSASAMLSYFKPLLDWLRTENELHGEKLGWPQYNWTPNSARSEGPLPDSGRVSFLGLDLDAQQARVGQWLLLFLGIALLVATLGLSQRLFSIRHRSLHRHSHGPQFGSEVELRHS

In the case of `Cc1cccc(-c2ncc(N)c(=O)n2CC(=O)NC(Cc2ccccc2)C(=O)C(F)(F)C(=O)NCc2ccccc2)c1` (stereo unspecified), the Selectivity in series [1] amounted to 114. Moreover, at Chymase, the negative-log Ki (pKi) is 7.77.
Regarding `COc1cccc(-c2ncc(N)c(=O)n2CC(=O)NC(Cc2ccccc2)C(=O)C(F)(F)C(=O)NCc2ccccc2)c1` (stereo unspecified), the pKi at Chymase was 7.86.
For `Cc1cccc(-c2ncc(N)c(=O)n2CC(=O)NC(Cc2ccccc2)C(=O)C(F)(F)C(=O)NCC(=O)N2CCCCC2)c1` (stereo unspecified), the pKi on Chymase is 7.99.
Still for that read-out and setting: the same measure for `CCNC(=O)CNC(=O)C(F)(F)C(=O)C(Cc1ccccc1)NC(=O)Cn1c(-c2cccc(C)c2)ncc(N)c1=O` (stereo unspecified): 8.11; for `CCOC(=O)C(F)(F)C(=O)C(Cc1ccccc1)NC(=O)Cn1c(-c2cccc(C)c2)ncc(N)c1=O` (stereo unspecified): less than 5.00.
At Chymase, `Nc1cnc(-c2cccnc2)n(CC(=O)NC(Cc2ccccc2)C(=O)C(F)(F)C(=O)NCc2ccccc2)c1=O` (stereo unspecified) showed a pKi of 7.13.
As to `Cc1cccc(-c2ncc(N)c(=O)n2CC(=O)NC(Cc2ccccc2)C(=O)C(F)(F)C(=O)N(C)C)c1` (stereo unspecified), the pKi on Chymase was 6.31.
`Nc1cnc(-c2ccc(F)cc2)n(CC(=O)NC(Cc2ccccc2)C(=O)C(F)(F)C(=O)NCc2ccccc2)c1=O` (stereo unspecified) gave a Selectivity in series [1] of 7.45. The same compound had a negative logarithm of the Ki (pKi) at Chymase of 6.36.
Turning to `Cc1cccc(-c2ncc(N)c(=O)n2CC(=O)NC(Cc2ccccc2)C(=O)C(F)(F)C(N)=O)c1` (stereo unspecified), on Chymase, the pKi was 7.88.
The same measure, in the same setting: the same measure for `Cc1cccc(-c2ncc(N)c(=O)n2CC(=O)NC(Cc2ccccc2)C(=O)C(F)(F)C(=O)Nc2ccc(C(=O)O)cc2)c1` (stereo unspecified): 7.78; for `COC(=O)CNC(=O)C(F)(F)C(=O)C(Cc1ccccc1)NC(=O)Cn1c(-c2cccc(C)c2)ncc(N)c1=O` (stereo unspecified): 7.99.
At Chymase, `Nc1cnc(-c2ccccc2)n(CC(=O)NC(Cc2ccccc2)C(=O)C(F)(F)C(=O)NCc2ccccc2)c1=O` (stereo unspecified) gave a pKi of 7.49.
Still for that read-out and setting: then `Cc1cccc(-c2ncc(N)c(=O)n2CC(=O)NC(Cc2ccccc2)C(=O)C(F)(F)C(=O)NCc2cccnc2)c1` (stereo unspecified), with 7.54; and `Cc1cccc(-c2ncc(N)c(=O)n2CC(=O)NC(Cc2ccccc2)C(=O)C(F)(F)C(=O)NCC(=O)O)c1` (stereo unspecified), with 7.77.
In turn, `Cc1cccc(-c2ncc(N)c(=O)n2CC(=O)NC(Cc2ccccc2)C(=O)C(F)(F)C(=O)NCCC(=O)O)c1` (stereo unspecified) had a Selectivity in series [1] of 62.2. The compound further gave a pKi on Chymase of 7.64.
Consider `CCN(CC)C(=O)CCNC(=O)C(F)(F)C(=O)C(Cc1ccccc1)NC(=O)Cn1c(-c2cccc(C)c2)ncc(N)c1=O` (stereo unspecified), for which the negative logarithm of the Ki (pKi) on Chymase was 7.47.
In turn, `Cc1cccc(-c2ncc(N)c(=O)n2CC(=O)NC(Cc2ccccc2)C(=O)C(F)(F)C(=O)NCC(=O)N2CCCCCC2)c1` (stereo unspecified) showed a pKi at Chymase of 8.45.
The same measure, in the same setting: the same measure for `Nc1cnc(-c2cccc(F)c2)n(CC(=O)NC(Cc2ccccc2)C(=O)C(F)(F)C(=O)NCc2ccccc2)c1=O` (stereo unspecified): 7.80.
Take `Cc1cccc(-c2ncc(N)c(=O)n2CC(=O)NC(Cc2ccccc2)C(=O)C(F)(F)F)c1` (stereo unspecified): at Chymase, the pKi is 7.30.
Take `Cc1cccc(-c2ncc(N)c(=O)n2CC(=O)NC(Cc2ccccc2)C(=O)C(F)(F)C(=O)NCC(N)=O)c1` (stereo unspecified): in series [1], the Selectivity came out at 120. Also, the negative logarithm of the Ki (pKi) at Chymase was 7.92.
On Chymase, `CNC(=O)C(F)(F)C(=O)C(Cc1ccccc1)NC(=O)Cn1c(-c2cccc(C)c2)ncc(N)c1=O` (stereo unspecified) gave a negative-log Ki (pKi) of 7.04.
Still for that read-out and setting: the same measure for `Cc1cccc(-c2ncc(N)c(=O)n2CC(=O)NC(Cc2ccccc2)C(=O)C(F)(F)C(=O)Nc2cccc(C(=O)O)c2)c1` (stereo unspecified): 8.01.
With `Nc1cnc(-c2ccncc2)n(CC(=O)NC(Cc2ccccc2)C(=O)C(F)(F)C(=O)NCc2ccccc2)c1=O` (stereo unspecified), at Chymase, the pKi is 7.07.
As to `Nc1cnc(-c2cccc(Cl)c2)n(CC(=O)NC(Cc2ccccc2)C(=O)C(F)(F)C(=O)NCc2ccccc2)c1=O` (stereo unspecified), the NI entry in [2], in [5] and in series [17] was “inactive” in each case. Further, the time of peak concentration (Tmax) was 1.3 h in [3] and 0.7 h in series [11]. Also, the area under the curve (AUC) in series [4] is 12100 ng·h/mL; in series [6] it was 7330 ng·h/mL; in series [16], 18500 ng·h/mL; in [20], 5720 ng·h/mL. In addition, the values for the bioavailability in [7] and in [14] were 32% and 17%, respectively. The clearance is 3.25 mL/min/kg in series [8] and 2.28 mL/min/kg in series [9]. Also, the Vd was 0.257 L/kg in [10] and 0.369 L/kg in series [18]. Moreover, the results for the pKi at Cathepsin G and on Mast cell protease 9 were 5.86 and 5.90, respectively. Further, the half-life in series [12] was 1.4 h; in [19] it was 2.1 h. Also, the peak concentration (Cmax) in [13] is 7320 ng/mL; in series [15], 1520 ng/mL.
In turn, `Cc1cccc(-c2ncc(N)c(=O)n2CC(=O)NC(Cc2ccccc2)C(=O)C(F)(F)C(=O)O)c1` (stereo unspecified) gave a negative-log Ki (pKi) on Chymase of less than 5.00.
On Chymase, `CCN(CC)C(=O)CNC(=O)C(F)(F)C(=O)C(Cc1ccccc1)NC(=O)Cn1c(-c2cccc(C)c2)ncc(N)c1=O` (stereo unspecified) gave a pKi of 8.03.
Same read-out and setting: the same measure for `CCCCCNC(=O)C(F)(F)C(=O)C(Cc1ccccc1)NC(=O)Cn1c(-c2cccc(C)c2)ncc(N)c1=O` (stereo unspecified): 7.73.
